In ChEMBL document CHEMBL1125477, “Highly potent and selective heptapeptide antagonists of the neurokinin NK-2 receptor” (J Med Chem, 1992) one finds pKB data, which are given here for 26 molecules.

Experiment [1] has as its target Substance-P receptor (Cavia porcellus) (UniProt P30547). The experiment is described as follows: Compound was evaluated for antagonism of contractile response of guinea pig ileum longitudinal smooth muscle (GPI) at tachykinin receptor 1. Type of experiment: functional, tissue-based. Put shortly: (§1)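 Isolated longitudinal smooth muscle of ileum from male Dunkin-Hartley guinea-pigs (300–600 g), killed by concussion and exsanguination. Contraction to SP methyl ester (NK-1 agonist). At least two control agonist curves, then one antagonist concentration per preparation. Concentration-ratio read graphically at half-maximal response. pK_B = log(CR−1) − log[antagonist]. Mean ± SE over four to eight tissues.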

Experiment [2] addresses T1, Substance-K receptor (Rattus norvegicus) (UniProt P16610).
T1 sequence (whole entry): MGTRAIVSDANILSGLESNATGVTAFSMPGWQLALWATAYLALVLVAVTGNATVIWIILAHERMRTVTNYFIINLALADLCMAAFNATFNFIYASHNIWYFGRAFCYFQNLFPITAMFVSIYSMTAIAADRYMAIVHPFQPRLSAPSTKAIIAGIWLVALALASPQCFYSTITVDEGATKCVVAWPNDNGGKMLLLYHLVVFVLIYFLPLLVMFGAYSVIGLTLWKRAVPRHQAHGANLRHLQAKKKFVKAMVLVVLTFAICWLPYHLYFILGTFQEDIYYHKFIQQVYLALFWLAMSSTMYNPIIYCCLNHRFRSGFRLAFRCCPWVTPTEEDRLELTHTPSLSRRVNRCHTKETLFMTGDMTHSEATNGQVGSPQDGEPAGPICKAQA
The experiment is described as follows: Compound was evaluated for antagonism of contractile response of rat colon muscularis mucosae (RC) at tachykinin receptor 2. Type of experiment: functional, tissue-based. To be noted: Muscularis mucosa. Put shortly:
(§2)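 Colon muscularis mucosae from male AHA rats (250–500 g), killed by concussion and exsanguination. Contraction to neurokinin A (NK-2). At least two control agonist curves, then a single antagonist concentration per tissue. Equiactive agonist concentration-ratio taken at half-maximal response. pK_B = log(CR−1) − log[antagonist]. Mean ± SE over four to eight preparations.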

The target in experiment [3] is T2, Neuromedin-K receptor (Rattus norvegicus) (UniProt P16177).
T2 sequence (whole entry): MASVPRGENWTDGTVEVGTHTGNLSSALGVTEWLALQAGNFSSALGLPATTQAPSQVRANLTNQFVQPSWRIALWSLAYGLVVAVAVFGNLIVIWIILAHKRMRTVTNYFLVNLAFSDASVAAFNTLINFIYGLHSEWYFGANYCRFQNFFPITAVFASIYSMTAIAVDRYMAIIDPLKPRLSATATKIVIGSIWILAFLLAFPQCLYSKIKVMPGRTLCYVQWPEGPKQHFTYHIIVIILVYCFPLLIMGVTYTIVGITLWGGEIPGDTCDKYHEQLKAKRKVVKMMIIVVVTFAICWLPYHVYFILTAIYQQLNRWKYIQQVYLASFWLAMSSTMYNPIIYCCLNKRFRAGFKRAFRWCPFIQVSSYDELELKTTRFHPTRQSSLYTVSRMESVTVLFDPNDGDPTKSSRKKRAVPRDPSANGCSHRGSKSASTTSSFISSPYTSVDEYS
The experiment is described as follows: Compound was evaluated for antagonism of contractile response of rat portal vein at tachykinin receptor 3. Type of experiment: functional. Put shortly: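 Everted portal vein from male AHA rats (250–500 g). Contraction to senktide (NK-3). Agonist curves were repeated at least twice before exposure to one antagonist concentration per preparation. Concentration-ratio estimated graphically at the half-maximal level. pK_B = log(CR−1) − log(molar antagonist). Mean ± SE of four to eight tissues.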

The target of experiment [4] is Substance-P receptor (Cavia porcellus) (UniProt P30547). In words: Compound was evaluated for antagonism of contractile response of guinea pig ileum longitudinal smooth muscle (GPI) at Tachykinin receptor 1. It counts as functional, tissue-based. Put shortly: as §1
Experiment [5] deals with T1, Substance-K receptor (Rattus norvegicus). In words: Compound was evaluated for antagonism of contractile response of rat colon muscularis mucosae (RC) at Tachykinin receptor 2. Type of experiment: functional, tissue-based. The note with it: Muscularis mucosa. Put shortly:
as §2

Sequence of Substance-P receptor (Cavia porcellus) (P30547 whole entry): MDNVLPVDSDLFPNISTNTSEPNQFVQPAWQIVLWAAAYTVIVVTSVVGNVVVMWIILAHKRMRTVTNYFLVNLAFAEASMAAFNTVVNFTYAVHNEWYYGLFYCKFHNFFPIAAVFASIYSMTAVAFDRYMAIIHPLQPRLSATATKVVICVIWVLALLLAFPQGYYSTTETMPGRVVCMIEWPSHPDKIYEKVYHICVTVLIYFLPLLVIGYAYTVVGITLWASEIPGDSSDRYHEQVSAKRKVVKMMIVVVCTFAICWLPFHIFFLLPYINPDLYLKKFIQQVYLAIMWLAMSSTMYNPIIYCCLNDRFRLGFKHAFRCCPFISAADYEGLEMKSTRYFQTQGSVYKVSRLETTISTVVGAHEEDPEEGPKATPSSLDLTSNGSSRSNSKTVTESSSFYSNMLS

Turning to `CCCC[C@H](NC(=O)[C@@H]1CCCN1C(=O)[C@H]1CCCN1C(=O)[C@H](Cc1ccccc1)NC(=O)[C@@H](Cc1c[nH]c2ccccc12)NC(=O)[C@H](C)NC(=O)[C@H](CCCN=C(N)N)NC(=O)OC(C)(C)C)C(N)=O`, the pKB in experiment [1] is 5.8; in experiment [2] it was 8.2; in experiment [3], less than 4.6.
In experiment [2], `CCCC[C@H](NC(=O)[C@@H]1CCCN1C(=O)[C@H]1CCCN1C(=O)[C@H](Cc1ccccc1)NC(=O)[C@@H](Cc1ccccc1)NC(=O)[C@H](C)NC(=O)[C@H](CCCN=C(N)N)NC(=O)OC(C)(C)C)C(N)=O` displayed a pKB of 6.4.
Consider `CSCC[C@H](NC(=O)[C@@H]1CCCN1C(=O)[C@H]1CCCN1C(=O)[C@H](Cc1ccccc1)NC(=O)[C@@H](Cc1c[nH]c2ccccc12)NC(=O)[C@H](C)NC(=O)[C@H](CCCN=C(N)N)NC(=O)OC(C)(C)C)C(N)=O`, for which the values for the negative-log KB (pKB) in experiment [1] and in experiment [2] were less than 4.5 and 6.2, respectively.
Take `CCCC[C@H](NC(=O)[C@@H]1CCCN1C(=O)[C@H]1CCCN1C(=O)[C@H](Cc1ccccc1)NC(=O)[C@H](Cc1ccccc1)NC(=O)[C@H](C)NC(=O)[C@@H](N)CCCN=C(N)N)C(N)=O`: the pKB in experiment [1], in experiment [2] and in experiment [3] was less than 4.6 in each case.
For `CCCCCNC(=O)[C@@H]1CCCN1C(=O)[C@H]1CCCN1C(=O)[C@H](Cc1ccccc1)NC(=O)[C@@H](Cc1c[nH]c2ccccc12)NC(=O)[C@H](C)NC(=O)[C@H](CCCN=C(N)N)NC(=O)OC(C)(C)C`, the negative-log KB (pKB) in experiment [1] worked out at 5.8; in experiment [2] it was 7.6.
`CCCC[C@H](NC(=O)[C@@H]1CCCN1C(=O)[C@H]1CCCN1C(=O)[C@H](Cc1ccccc1)NC(=O)[C@@H](Cc1c[nH]c2ccccc12)NC(=O)[C@H](C)NC(=O)[C@H](N)CCC(=O)OCc1ccccc1)C(N)=O`: the figures for the pKB in experiment [4] and in experiment [5] were less than 5.5 and 7.2, respectively.
Take `C[C@H](NC(=O)[C@H](CCCN=C(N)N)NC(=O)OC(C)(C)C)C(=O)N[C@H](Cc1c[nH]c2ccccc12)C(=O)N[C@@H](Cc1ccccc1)C(=O)N1CCC[C@@H]1C(=O)N1CCC[C@H]1C(=O)NCC(N)=O`: the pKB was found to be 5.3 in experiment [1] and 7 in experiment [2].
Consider `CCCC[C@H](NC(=O)[C@@H]1CCCN1C(=O)CNC(=O)[C@H](Cc1ccccc1)NC(=O)[C@@H](Cc1c[nH]c2ccccc12)NC(=O)[C@H](C)NC(=O)[C@@H](N)CCCN=C(N)N)C(N)=O`, for which the pKB in experiment [1] was 4.8; in experiment [2] it was less than 4.6; in experiment [3], less than 4.6.
Consider `CCCC[C@H](NC(=O)[C@H](CC(C)C)NC(=O)[C@@H](Cc1c[nH]c2ccccc12)NC(=O)[C@H](Cc1ccccc1)NC(=O)[C@@H](Cc1c[nH]c2ccccc12)NC(=O)[C@H](CCC(N)=O)NC(=O)[C@H](CCCN=C(N)N)NC(=O)OC(C)(C)C)C(N)=O`, for which the pKB in experiment [1] worked out at 7.1; in experiment [2], 6.5.
With `CCCC[C@H](NC(=O)[C@H](CC(C)C)NC(=O)[C@@H](Cc1c[nH]c2ccccc12)NC(=O)[C@H](Cc1ccccc1)NC(=O)[C@@H](Cc1c[nH]c2ccccc12)NC(=O)[C@H](C)NC(=O)[C@H](CCCN=C(N)N)NC(=O)OC(C)(C)C)C(N)=O`, the pKB in experiment [1] worked out at 6.9; in experiment [2] it was 6.5.
As for `CCCC[C@H](NC(=O)C1CCCN1C(=O)[C@H]1CCCN1C(=O)[C@H](Cc1ccccc1)NC(=O)[C@@H](Cc1c[nH]c2ccccc12)NC(=O)CCCCNC(=O)OC(C)(C)C)C(N)=O` (stereo not given in full), the pKB in experiment [5] came to 7.6.
In the case of `CCCC[C@H](NC(=O)[C@@H]1CCCN1C(=O)[C@H]1CCCN1C(=O)[C@H](Cc1ccccc1)NC(=O)[C@H](Cc1c[nH]c2ccccc12)NC(=O)[C@H](C)NC(=O)[C@H](CCCN=C(N)N)NC(=O)OC(C)(C)C)C(N)=O`, the pKB is less than 5 in experiment [1] and 6.4 in experiment [2].
Consider `CSCC[C@@H](NC(=O)[C@H](CC(C)C)NC(=O)[C@H]1CCCN1C(=O)[C@H](Cc1ccccc1)NC(=O)[C@@H](Cc1c[nH]c2ccccc12)NC(=O)[C@H](C)NC(=O)[C@@H](N)CCCN=C(N)N)C(N)=O`, for which the values for the negative logarithm of the KB (pKB) in experiment [1], in experiment [2] and in experiment [3] were less than 4.6, 5.7 and 4.9, respectively.
For the molecule `CCCC[C@H](NC(=O)[C@@H]1CCCN1C(=O)[C@H]1CCCN1C(=O)[C@H](Cc1ccccc1)NC(=O)[C@H]1CCCN1C(=O)[C@H](C)NC(=O)[C@H](CCCN=C(N)N)NC(=O)OC(C)(C)C)C(N)=O`, the negative-log KB (pKB) in experiment [1] is 4.5; in experiment [2] it was 5.2.
Turning to `CCCC[C@H](NC(=O)[C@H](CC(C)C)NC(=O)[C@@H](Cc1c[nH]c2ccccc12)NC(=O)[C@H](Cc1ccccc1)NC(=O)[C@@H](Cc1c[nH]c2ccccc12)NC(=O)[C@H](CCC(N)=O)NC(=O)[C@@H](N)CCCN=C(N)N)C(N)=O`, the pKB worked out at 6.4 in experiment [1] and 5.7 in experiment [2].
On to `CCCC[C@H](NC(=O)[C@@H]1CCCN1C(=O)[C@H]1CCCN1C(=O)[C@H](Cc1ccccc1)NC(=O)[C@@H](Cc1c[nH]c2ccccc12)NC(=O)[C@H](C)NC(=O)[C@H](CCC/N=C(\N)N[N+](=O)[O-])NC(=O)OC(C)(C)C)C(N)=O`, for which the pKB was determined as 5.5 in experiment [1], 8.2 in experiment [2] and 5.2 in experiment [3].
As for `CNC(=O)[C@@H]1CCCN1C(=O)[C@H]1CCCN1C(=O)[C@H](Cc1ccccc1)NC(=O)[C@@H](Cc1c[nH]c2ccccc12)NC(=O)[C@H](C)NC(=O)[C@H](CCCN=C(N)N)NC(=O)OC(C)(C)C`, the pKB worked out at 5.1 in experiment [1] and 7.5 in experiment [2].
As for `CCCC[C@H](NC(=O)[C@@H]1CCCN1C(=O)[C@H]1N(C(=O)[C@H](Cc2ccccc2)NC(=O)[C@@H](Cc2c[nH]c3ccccc23)NC(=O)[C@H](C)NC(=O)[C@@H](N)CCCN=C(N)N)CSC1(C)C)C(N)=O`, the negative-log KB (pKB) is 4.7 in experiment [4] and 5.9 in experiment [5].
`CCCC[C@H](NC(=O)[C@@H]1CCCN1C(=O)[C@H]1CCCN1C(=O)[C@H](Cc1ccccc1)NC(=O)[C@@H](Cc1c[nH]c2ccccc12)NC(=O)[C@H](C)NC(=O)[C@@H](CCCN=C(N)N)NC(=O)OC(C)(C)C)C(N)=O`: the pKB in experiment [1] is 5.7; in experiment [2], 5.2.
The matching figures for `CCCC[C@H](NC(=O)[C@@H]1CCCN1C(=O)[C@H]1CCCN1C(=O)[C@H](Cc1ccccc1)NC(=O)[C@@H](Cc1c[nH]c2ccccc12)NC(=O)[C@H](C)NC(=O)[C@H](CCCN=C(N)N)NC(=O)OCc1ccccc1)C(N)=O`: 6.7 and 7.5.
Consider `CCCC[C@H](NC(=O)[C@@H]1CCCN1C(=O)[C@H]1CCCN1C(=O)[C@H](Cc1ccccc1)NC(=O)[C@@H](C)NC(=O)[C@H](C)NC(=O)[C@H](CCCN=C(N)N)NC(=O)OC(C)(C)C)C(N)=O`, for which the pKB was 4.8 in experiment [1] and 5.6 in experiment [2].
`CCCC[C@H](NC(=O)[C@@H]1CCCN1C(=O)[C@H]1CCCN1C(=O)[C@H](Cc1ccccc1)NC(=O)[C@@H](Cc1c[nH]c2ccccc12)NC(=O)[C@H](C)NC(=O)[C@H](CCCCN)NC(=O)OC(C)(C)C)C(N)=O`: the pKB worked out at 4.8 in experiment [4] and 7.1 in experiment [5].
`CCCC[C@H](NC(=O)[C@@H]1CCCN1C(=O)[C@H]1CCCN1C(=O)[C@H](Cc1ccccc1)NC(=O)[C@@H](Cc1c[nH]c2ccccc12)NC(=O)[C@H](C)NC(=O)[C@H](CCCN=C(N)N)NC(C)=O)C(N)=O`: the figures for the pKB in experiment [1] and in experiment [2] were 4.6 and 5.6, respectively.
The matching figures for `CCCC[C@H](NC(=O)[C@@H]1CCCN1C(=O)[C@H]1CCCN1C(=O)[C@H](Cc1ccccc1)NC(=O)[C@@H](Cc1c[nH]c2ccccc12)NC(=O)[C@H](C)NC(=O)[C@@H](CCC(=O)OCc1ccccc1)NC(=O)OC(C)(C)C)C(N)=O`: 6 and 7.1.
For the molecule `CCCC[C@H](NC(=O)[C@@H]1CCCN1C(=O)[C@H]1CCCN1C(=O)[C@H](Cc1ccccc1)NC(=O)[C@@H](Cc1c[nH]c2ccccc12)NC(=O)[C@H](C)NC(=O)[C@H](CCC(=O)OCc1ccccc1)NC(=O)OC(C)(C)C)C(N)=O`, the figures for the negative logarithm of the KB (pKB) in experiment [1] and in experiment [2] were 6.6 and 7.4, respectively.
As to `CCCC[C@H](NC(=O)[C@@H]1CCCN1C(=O)[C@H]1CCCN1C(=O)[C@H](Cc1ccccc1)NC(=O)[C@@H](Cc1c[nH]c2ccccc12)NC(=O)[C@H](C)NC(=O)[C@H](CCC(=O)O)NC(=O)OC(C)(C)C)C(N)=O`, the results for the negative-log KB (pKB) in experiment [4] and in experiment [5] were less than 4.5 and 6.5, respectively.

By pKB is commonly meant the negative decadic logarithm of the KB, by convention in mol/L.
